Compounds with a hit are over-represented: about 3.5% of the library has one in this group of screens.
esBAF inh = SWI/SNF esBAF complex inhibition; 350,000 compounds, 2% hits; mouse ES cells, Bmi1-luciferase knock-in reporter, 24 h; 100% = twice the neutral-well signal; reporter increase, % at 12.5 µM; in the data active means activation above about 40%; inconclusive means no clear call, values can overlap the other calls;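 further: 0% = median of the plate's neutral control wells and 100% = double that signal; a rise in the Bmi1 reporter signal indicates esBAF inhibition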
Env fusion inh = HIV envelope-mediated fusion inhibition | HeLa-JRFL Env/CEM21 cell fusion, luciferase | inhibition, % at 12.3 µM | 360,000 compounds, 1.1% hits;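 active means mean replicate inhibition score of at least 50 and every replicate individually at or above 50; inconclusive means only one of the two criteria met; inactive means mean below 50 and not all replicates reaching 50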;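 further: 0% = plate neutral controls and 100% = maraviroc near 300 nM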
Wnt bcat act = activators of Wnt/beta-catenin signaling; Wnt/beta-catenin reporter cell assay, activator, plate reader; activation, % at 9.35 µM; 300,000 compounds, 1.2% hits; AID 743398; in the data active means activation above about 30%, passing the limit was not always enough; inconclusive means no clear call, values can overlap the other calls;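 further: 0% = neutral control wells and 100% = positive control wells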
Cneo AK release = Cryptococcus neoformans lysis via adenylate kinase release. C. neoformans lysis, adenylate kinase release luminescence, 4 h; normalised: neutral wells 0, clomiphene wells 100. lysis activity, % at 15 µM. 360,000 compounds, 0.2% hits;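 active means mean lysis activity across replicates of at least 80%, whatever share of replicates individually reach that level; inactive means mean lysis activity below 80%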
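Test system: log-phase Cryptococcus neoformans yeast cells. Input: 5 × 10^6 yeast cells/mL. Medium: fresh YPD growth medium. Doses: single dose. Incubation: static 4 h at 37 °C with compound, 1 h detection. Measured by: luminescent adenylate kinase detection reagent. Read-out: signal increase indicating cell lysis. Benchmarks: Clomiphene.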
MITF TRPM1 HTS = increases MITF-driven TRPM1 promoter luciferase signal; SK-MEL-5 TRPM1-promoter luciferase, 24 h; % of positive control, neutral wells = 0; 300,000 compounds, 0.75% hits; activation, % at 12.5 µM;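 active means mean activation of at least 80% with every replicate also reaching 80%; inconclusive means mean reaches 80% but some replicate falls short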;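 further: 0% = neutral control wells and 100% = parthenolide positive control wells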
ERAP1 HTS inh = ERAP1 (human) enzyme inhibition; Q9NZ08; recombinant ERAP1, Leu-AMC fluorescence, 60 min; inhibition, % at 10.7 µM; 340,000 compounds, 0.15% hits;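 active means mean replicate inhibition of at least 30%, or all replicates individually reaching that 30% level; inactive means mean below 30% and not every replicate reaching it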;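 further: 0% = neutral control wells and 100% = L-leucinethiol positive control wells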
Target sequence (Q9NZ08 whole entry, looked up): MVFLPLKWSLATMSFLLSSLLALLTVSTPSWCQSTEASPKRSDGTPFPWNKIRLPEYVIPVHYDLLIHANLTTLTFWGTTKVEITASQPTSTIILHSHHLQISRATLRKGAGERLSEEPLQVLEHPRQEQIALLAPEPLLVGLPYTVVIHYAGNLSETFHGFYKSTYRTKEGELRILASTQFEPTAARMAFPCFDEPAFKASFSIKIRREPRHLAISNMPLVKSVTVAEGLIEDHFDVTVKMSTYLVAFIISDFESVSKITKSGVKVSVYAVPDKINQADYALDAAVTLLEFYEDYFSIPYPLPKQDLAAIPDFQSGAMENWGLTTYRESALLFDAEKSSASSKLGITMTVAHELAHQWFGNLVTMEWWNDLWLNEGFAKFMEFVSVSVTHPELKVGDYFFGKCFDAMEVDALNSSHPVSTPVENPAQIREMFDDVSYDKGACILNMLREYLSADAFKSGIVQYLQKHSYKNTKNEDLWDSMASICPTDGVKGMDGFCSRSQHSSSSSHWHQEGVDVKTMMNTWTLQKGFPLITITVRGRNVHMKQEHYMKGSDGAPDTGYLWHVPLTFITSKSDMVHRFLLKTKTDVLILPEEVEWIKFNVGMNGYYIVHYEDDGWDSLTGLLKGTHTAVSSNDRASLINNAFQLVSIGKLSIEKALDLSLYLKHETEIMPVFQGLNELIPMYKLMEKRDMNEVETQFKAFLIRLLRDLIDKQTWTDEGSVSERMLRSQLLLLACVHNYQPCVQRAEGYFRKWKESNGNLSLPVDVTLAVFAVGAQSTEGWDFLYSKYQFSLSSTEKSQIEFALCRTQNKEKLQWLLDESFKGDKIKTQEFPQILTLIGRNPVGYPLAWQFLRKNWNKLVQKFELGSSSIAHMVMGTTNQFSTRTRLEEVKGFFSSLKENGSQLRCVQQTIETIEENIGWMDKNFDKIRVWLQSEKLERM
* marks the source's active call; other numbers are inactive results; ? = inconclusive; . = no result given; [ ] = another dose, or the depositor's remark.

SMILES | esBAF inh | Env fusion inh | Wnt bcat act | Cneo AK release | MITF TRPM1 HTS | ERAP1 HTS inh
COc1cccc(NC(=O)N[C@H]2C=C[C@H](CC(=O)Nc3ccc(-c4ccccc4)cc3)O[C@@H]2CO)c1 | 11.2 | . | . | 1.4 | . | 0.1
C[C@H]1CCCCO[C@@H](CN(C)Cc2ccccc2)[C@@H](C)CN([C@@H](C)CO)C(=O)c2cc(NC(=O)Nc3ccccc3)ccc2O1 | 0.9 | 68.9*[16.7 µM] | . | -0.4 | . | 2.2
CNC(=O)C[C@H]1CC[C@@H]2[C@H](COc3ccc(NC(=O)c4ccc(F)cc4)cc3C(=O)N2C)O1 | 1.3 | -2.4[16.7 µM] | . | -2.5 | . | 2.4
CO[C@@H]1CN(C)C(=O)c2cc(NS(C)(=O)=O)ccc2OC[C@H](C)N(C(=O)NC(C)C)C[C@@H]1C | 1.4 | -5.5[16.7 µM] | . | . | . | .
CC(C)NC(=O)COc1ccc(S(=O)(=O)N(C)Cc2ccccc2)cc1 | -6.2 | -4.1 | 44.1* | -0.1 | -3.8 | 0.3
O=C1c2ccccc2C(=O)N1OCCOCCOCCBr | -15.3 | . | . | -3.5 | -1.5 | .
Cc1ccc(NC(=O)C2COc3ccccc3O2)nc1 (stereo unspecified) | 30.0 | . | -3.4 | -0.7 | 29.7 | .
CCn1c(SCC(=O)NC2CCCCC2)nc2ccccc2c1=O | -11.4 | 25.7 | 1.7 | -6.1 | 10.6 | 54.7*
C[C@@H]1CN([C@H](C)CO)S(=O)(=O)c2ccc(C#Cc3ccc(F)cc3)cc2O[C@@H]1CN(C)C(=O)c1ccccn1 | -7.5 | -0.9[16.7 µM] | . | 3.4 | . | 1.5
O=C(NC(=S)NCCc1ccccc1)C1CCCCC1 | 31.6 | -4.2 | 1.6 | 15.2 | 4.4 | -0.6
O=C(/C=C/c1ccco1)Nc1nc(-c2ccccc2)cs1 | . | . | 36.6* | -1.1 | 53.7 | -2.5
COC(=O)C1=C(C)N(Cc2cccc(C(F)(F)F)c2)C(=NCc2ccc3c(c2)OCO3)NC1c1ccc(Cl)cc1 (stereo unspecified) | . | 63.5* | -12.2 | . | . | -1.0
O=C(Nc1ccc2c(c1)OCCO2)c1cnn(-c2ccccc2)n1 | 31.0 | -42.7 | 24.9 | -4.0 | 90.2* | -3.4
CC(Sc1ccccc1F)C(=O)Nc1ccc2c(c1)OCCO2 (stereo unspecified) | 99.6* | . | 45.1* | -7.2 | 89.2* | -2.9
C[C@@H]1CN([C@@H](C)CO)C(=O)c2cc(-c3ccc(C#N)cc3)cnc2O[C@H]1CN(C)CC1CCCCC1 | -4.1 | 14.4[16.7 µM] | . | -1.3 | . | 8.0
CNC(=S)N/N=C/c1ccc(N(C)C)cc1 | . | -45.4 | 48.0* | . | . | -1.7
COc1ccc(NC(=O)Nc2ccc3c(c2)[C@@H]2C[C@H](CC(=O)O)O[C@@H](CO)[C@@H]2O3)cc1 | -1.5 | -14.8[16.7 µM] | . | -2.7 | . | -0.2
COc1cccc(NC(=O)C2CC2)c1 | 9.0 | 18.5 | 0.8 | 2.7 | 15.4 | -1.1
O=C(Nc1ccccc1)Nc1cc(OCC(F)(F)F)cc(OCC(F)(F)F)c1 | . | 62.1* | -3.7 | . | -84.7 | -2.8
CNC(=S)N/N=C/c1ccc(C(C)C)cc1 | 58.6* | . | . | 26.9 | 56.8 | .
O=C(Cc1ccccc1)NCC1CCCO1 (stereo unspecified) | -0.8 | -2.6 | 1.1 | 0.3 | 27.5 | .
COC(=O)c1sccc1NC(=O)Nc1cc(C)cc(C)c1 | 79.8* | . | 0.4 | 31.4 | 42.4 | 4.6
CCOC(=O)C1CCN(CCC(=O)Nc2ccc(C)c(C)c2)CC1 | . | 0.1 | 45.8* | . | 9.6 | 2.8
CCN(CC)S(=O)(=O)c1ccc(C(=O)OCC(=O)Nc2ccc(-c3nc4ccc(C)cc4s3)cc2)cc1 | . | -71.8 | -3.8 | -12.9 | 3.4 | 8.5
CC(C)NC(=O)N(C)C[C@H]1Oc2cc(C#CC(C)(C)O)ccc2S(=O)(=O)N([C@@H](C)CO)C[C@H]1C | -0.8 | -12.6[16.7 µM] | . | -0.5 | . | -1.1
O=C(C1CCOCC1)N1CC(=O)N2[C@H](CO)[C@H](c3ccc(-c4ccccc4F)cc3)[C@H]2C1 | . | . | . | . | . | 1.8
O=C(CSc1nnc(COc2ccc(Cl)cc2)o1)N(c1ccccc1)C1CCS(=O)(=O)C1 (stereo unspecified) | 5.8 | 65.4* | -6.3 | -3.2 | . | -3.3
Nc1ccc(S(=O)(=O)NN=CC=Cc2ccccc2[N+](=O)[O-])cc1 | 2.6 | 3.8 | -3.8 | . | -9.5 | 0.6
CC(C)NC(=O)N(C)C[C@H]1Oc2ccc(NC(=O)Cn3cnnn3)cc2C(=O)N([C@H](C)CO)C[C@H]1C | -1.3 | 10.4[16.7 µM] | . | . | . | .
CO[C@H]1CN(C)C(=O)c2cc(NS(=O)(=O)c3ccc(C)cc3)ccc2OC[C@H](C)N(C)C[C@H]1C | -3.4 | . | . | 115.7* | . | 0.7
